Source: publication PMC4862586 (The New England journal of medicine, 2015)

Tests used:
CLL = details: cited from earlier work
[1] = Pharmacokinetics in patients, cycle 1, non-compartmental analysis; type: in vivo; details: human, po
primary CLL cells = assay: B-cell receptor signaling in primary CLL cells; type: cell-based, human
phosphorylated Btk = assay: Phosphorylation of Btk by intracellular flow cytometry; type: in vivo, human; details: respective time points across all cohorts
How it was run: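 Patients with relapsed CLL received oral drug continuously at 100, 175, 250 or 400 mg once daily (dose escalation) or 100 mg twice daily (phase 2 expansion). Phosphorylated Btk in blood samples was measured by intracellular flow cytometry.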

relapsed CLL = assay: Phase 1–2 multicenter study: clinical response; type: in vivo, human; details: for Resolution of B symptoms: 16 patients with B symptoms at baseline
[2] = Serum immunoglobulins and immune cell numbers over time in patients; type: in vivo
[3] = system: naturally occurring canine B-cell lymphomas; details: cited from earlier work
[4] = system: patients with relapsed CLL; assay: Phase 1–2 multicenter study: safety, adverse events; type: in vivo
Itk = target: T1, Itk (Homo sapiens, UniProt Q08881); assay: Itk inhibition; type: cell-based
T1 sequence (Q08881 1-620): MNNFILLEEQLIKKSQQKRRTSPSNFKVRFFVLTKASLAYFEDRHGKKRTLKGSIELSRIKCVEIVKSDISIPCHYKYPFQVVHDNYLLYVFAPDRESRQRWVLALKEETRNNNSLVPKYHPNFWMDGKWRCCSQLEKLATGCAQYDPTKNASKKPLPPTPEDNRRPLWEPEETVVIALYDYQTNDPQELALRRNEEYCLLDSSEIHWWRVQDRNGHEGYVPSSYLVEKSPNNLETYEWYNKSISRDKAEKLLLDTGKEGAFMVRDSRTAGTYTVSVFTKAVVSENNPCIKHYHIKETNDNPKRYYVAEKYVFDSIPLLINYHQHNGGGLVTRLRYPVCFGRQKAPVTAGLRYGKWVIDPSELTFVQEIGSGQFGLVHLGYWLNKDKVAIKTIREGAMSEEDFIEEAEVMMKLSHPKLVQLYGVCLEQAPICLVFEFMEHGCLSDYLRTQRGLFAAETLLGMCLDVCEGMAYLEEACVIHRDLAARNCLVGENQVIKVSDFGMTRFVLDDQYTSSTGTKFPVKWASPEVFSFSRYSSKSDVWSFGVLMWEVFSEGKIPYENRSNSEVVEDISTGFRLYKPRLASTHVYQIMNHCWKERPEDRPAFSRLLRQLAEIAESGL

natural killer cells = type: cell-based, human; details: obinutuzumab-coated CLL cells
EGFR = EGFR signaling; type: cell-based
[5] = system: pro-inflammatory cytokines; assay: Pro-inflammatory cytokine levels in patients; type: in vivo, human; details: from baseline to day 28 of treatment
How it was run: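 Patients with relapsed CLL were dosed orally and continuously at 100–400 mg once daily or 100 mg twice daily. Change in serum cytokines from baseline was tested by Wilcoxon signed-rank. Only patients with baseline and every follow-up value were included, and there was no multiplicity adjustment.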

platelet aggregation = assay: Platelet aggregation derived from blood of patients; type: in vivo, human; details: blood of patients receiving the drug
[6] = all patients, median follow-up 14.3 months

C=CC(=O)Nc1cccc(Nc2nc(Nc3ccc(OCCOC)cc3)ncc2F)c1 [CC-292]
Clinical results (CLL; CLL): inferior clinical results compared with ibrutinib
Tolerability (CLL; human, in vivo): well tolerated

CC#CC(=O)N1CCC[C@H]1c1nc(-c2ccc(C(=O)Nc3ccccn3)cc2)c2c(N)nccn12 [acalabrutinib, Acalabrutinib]
Absorption and elimination ([1]; in vivo): rapidly absorbed and eliminated
half-life ([1]; plasma): ~1 h
Inhibition of B-cell receptor signaling (primary CLL cells): dose-dependent inhibition
Phosphorylated Btk after treatment (phosphorylated Btk): complete loss of phosphorylated Btk
Response rate (relapsed CLL; 4 patients with prior idelalisib therapy): 100%
Resolution of B symptoms (relapsed CLL; by cycle 4): 88 % of patients
Resolution of B symptoms (relapsed CLL; by cycle 9): 100 % of patients
Response rate (relapsed CLL; 18 patients with del(17)(p13.1)): 100%
Patients experiencing reduction in lymphadenopathy (relapsed CLL; 59 of 60 patients): 98%
Progression-free survival events (relapsed CLL; a death from pneumonia (13 months) and a single progression (16 months)): 2 events
Best overall response rate (partial response and partial response with lymphocytosis) (relapsed CLL; [6]): 95%
Partial response with lymphocytosis (relapsed CLL; [6]): 10%
Stable disease (relapsed CLL; [6]): 5%
Cases of Richter’s transformation (relapsed CLL; median follow-up 14.3 months): No cases
Improvements in hemoglobin levels, platelet count and absolute neutrophil count (relapsed CLL; patients with baseline cytopenia): noted in the great majority of patients
Serum IgG, IgA and IgM over time ([2]; excluding patients receiving intravenous immunoglobulin): did not demonstrate significant change
T cell (CD4+, CD8+), natural killer cell and monocyte numbers over time ([2]; human, in vivo): no clinically significant change
Clinical responses [3]: objective clinical responses
Grade 5 event of pneumonia ([4]; N=61): † The all-grade column includes one patient with a Grade 5 event of pneumonia.
Adverse event Arthralgia, All Grades ([4]; human, in vivo): 10 (16) number of patients (percent)
Adverse event Arthralgia, Grades 1–2 ([4]; human, in vivo): 9 (15) number of patients (percent)
Adverse event Arthralgia, Grades 3–4 ([4]; human, in vivo): 1 (2) number of patients (percent)
Adverse event Contusion, All Grades ([4]; human, in vivo): 11 (18) number of patients (percent)
Adverse event Contusion, Grades 1–2 ([4]; human, in vivo): 11 (18) number of patients (percent)
Adverse event Contusion, Grades 3–4 ([4]; human, in vivo): 0 (0) number of patients (percent)
Adverse event Decreased weight, All Grades ([4]; human, in vivo): 10 (16) number of patients (percent)
Adverse event Decreased weight, Grades 1–2 ([4]; human, in vivo): 10 (16) number of patients (percent)
Adverse event Decreased weight, Grades 3–4 ([4]; human, in vivo): 0 (0) number of patients (percent)
Adverse event Diarrhea, All Grades ([4]; human, in vivo): 24 (39) number of patients (percent)
Adverse event Diarrhea, Grades 1–2 ([4]; human, in vivo): 23 (38) number of patients (percent)
Adverse event Diarrhea, Grades 3–4 ([4]; human, in vivo): 1 (2) number of patients (percent)
Adverse event Fatigue, All Grades ([4]; human, in vivo): 13 (21) number of patients (percent)
Adverse event Fatigue, Grades 1–2 ([4]; human, in vivo): 11 (18) number of patients (percent)
Adverse event Fatigue, Grades 3–4 ([4]; human, in vivo): 2 (3) number of patients (percent)
Adverse event Headache, All Grades ([4]; human, in vivo): 26 (43) number of patients (percent)
Adverse event Headache, Grades 1–2 ([4]; human, in vivo): 26 (43) number of patients (percent)
Adverse event Headache, Grades 3–4 ([4]; human, in vivo): 0 (0) number of patients (percent)
Adverse event Hypertension, All Grades ([4]; human, in vivo): 12 (20) number of patients (percent)
Adverse event Hypertension, Grades 1–2 ([4]; human, in vivo): 8 (13) number of patients (percent)
Adverse event Hypertension, Grades 3–4 ([4]; human, in vivo): 4 (7) number of patients (percent)
Adverse event Increased weight, All Grades ([4]; human, in vivo): 16 (26) number of patients (percent)
Adverse event Increased weight, Grades 1–2 ([4]; human, in vivo): 15 (25) number of patients (percent)
Adverse event Increased weight, Grades 3–4 ([4]; human, in vivo): 1 (2) number of patients (percent)
Adverse event Nausea, All Grades ([4]; human, in vivo): 12 (20) number of patients (percent)
Adverse event Nausea, Grades 1–2 ([4]; human, in vivo): 12 (20) number of patients (percent)
Adverse event Nausea, Grades 3–4 ([4]; human, in vivo): 0 (0) number of patients (percent)
Adverse event Peripheral edema, All Grades ([4]; human, in vivo): 13 (21) number of patients (percent)
Adverse event Peripheral edema, Grades 1–2 ([4]; human, in vivo): 13 (21) number of patients (percent)
Adverse event Peripheral edema, Grades 3–4 ([4]; human, in vivo): 0 (0) number of patients (percent)
Adverse event Petechiae, All Grades ([4]; human, in vivo): 10 (16) number of patients (percent)
Adverse event Petechiae, Grades 1–2 ([4]; human, in vivo): 10 (16) number of patients (percent)
Adverse event Petechiae, Grades 3–4 ([4]; human, in vivo): 0 (0) number of patients (percent)
Adverse event Pyrexia, All Grades ([4]; human, in vivo): 14 (23) number of patients (percent)
Adverse event Pyrexia, Grades 1–2 ([4]; human, in vivo): 12 (20) number of patients (percent)
Adverse event Pyrexia, Grades 3–4 ([4]; human, in vivo): 2 (3) number of patients (percent)
Adverse event Upper respiratory tract infection, All Grades ([4]; human, in vivo): 14 (23) number of patients (percent)
Adverse event Upper respiratory tract infection, Grades 1–2 ([4]; human, in vivo): 14 (23) number of patients (percent)
Adverse event Upper respiratory tract infection, Grades 3–4 ([4]; human, in vivo): 0 (0) number of patients (percent)
Most common adverse events: diarrhea ([4]; human, in vivo): 39%
Most common adverse events: headache ([4]; human, in vivo): 43%
Most common adverse events: increased weight ([4]; human, in vivo): 26%
Most common adverse events: pyrexia ([4]; human, in vivo): 23%
Most common adverse events: upper respiratory tract infection ([4]; human, in vivo): 23%
Dose-limiting toxicities ([4]; in vivo): No dose-limiting toxicities
Major hemorrhage or atrial fibrillation ([4]; in vivo): No major hemorrhage or atrial fibrillation
Severe diarrhea, rash, arthralgia/myalgia, bruising and bleeding events ([4]; in vivo): rare
Tolerability of long-term therapy ([4]; in vivo): well tolerated
Itk inhibition (Itk): lack of Itk inhibition
Inhibition of antibody-mediated killing by natural killer cells (natural killer cells): does not inhibit
Inhibition of EGFR signaling (EGFR): does not inhibit
Pro-inflammatory cytokines [5]: decreased significantly
Platelet aggregation (platelet aggregation): not the former
